In the array DNA melting data of Ke et al. (doi:10.1101/2024.01.08.574731):

How the values were obtained:
[1] = melting temperature; fluorescence melt of hairpins on a sequencing array, two-state fit, raised by 9.35 °C to match UV melts; conditions: sodium 0.088 M
Procedure, shortened: (§1)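 To match UV melts, fitted temperatures were raised by 9.35 °C. These fits were bootstrapped two-state models that gave melting temperature and folding enthalpy, combined by inverse variance over four replicates. The input was normalised Cy3 fluorescence of library hairpins with annealed Cy3 and quencher oligos on a sequenced MiSeq flow cell, imaged in 50 mM Na-HEPES pH 8.0, 25 mM NaCl in 2.5 °C steps up to 60 °C.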

[2] = folding enthalpy; higher = less favourable; fluorescence melt of hairpins on a sequencing array, two-state fit; conditions: sodium 0.088 M
Procedure, shortened: as §1

Row | Sequence | Tm [1] [°C] | folding enthalpy [2] [kcal/mol]
1 | GCACTTCGAAAGAAATGC (((.(((....))).))) | 42.3 | -31.3
2 | GCTTTAGGAAACCAAAGC (((((.(....).))))) | 35.4 | -28.3
3 | GAAGGACCGAAAGGTTTC (((..(((....)))))) | 24 | -10.4
4 | GATCCCAACGGGGATC ((((((....)))))) | 59.4 | -30.9
5 | GAAGGGGGAAACTCCTTC (((((.(....).))))) | 45.6 | -25.6
6 | GGTCGATCGAAAGATACC (((..(((....)))))) | 26.2 | -6.77
7 | GTTCGCGGAAACGTGAGC (.((.((....)).)).) | 41.3 | -22.4
8 | TTTTGGAAACAAAA (((((....))))) | 27.4 | -9.86
9 | GCCTTGCCGAAAGGCGGC (((..(((....)))))) | 67.5 | -10.8
10 | GCCAGGCGAAAGCCGAGC ((..(((....)))..)) | 52.2 | -13.3
11 | GGGATCCGAAAGGAACCC (((.(((....))).))) | 56.7 | -46.3
12 | GCCACCGAAAGGTTGGC ((((((....))).))) | 60.5 | -33.9
13 | GCTGCGCGAAAGCACGGC ((.(.((....)).).)) | 59.1 | -26.6
14 | GATCCCCGAAAGGGAATC (((.(((....))).))) | 44.9 | -21.8
15 | GATCTAGCACTAGATC ((((((....)))))) | 47.1 | -43.9
16 | GCCCAGCGAAAGCCGAGC ((.(.((....)).).)) | 40.6 | -7.29
17 | GGTGTATCGAAAGATACC (((..(((....)))))) | 43.3 | -14.7
18 | CGTTCGGAAACGACTACG ((((((....)))..))) | 29 | -12.6
19 | GATCCGAAAGGATC (((((....))))) | 66.8 | -29.5
20 | GTCTGGACGAAAGTCGAC (((..(((....)))))) | 38.4 | -17.6
21 | GTTACCGAAAGGTGAAC ((((((....))).))) | 39.9 | -14.8
22 | GTTTGACGAAAGTCGAAC (((.(((....))).))) | 57.8 | -35
23 | GACGGCCCGAAAGGGGTC (((..(((....)))))) | 44.1 | -8.8

Row | Sequence | Tm [1] [°C] | folding enthalpy [2] [kcal/mol]
24 | GGTTTTGCGAAAGCAACC (((..(((....)))))) | 30.2 | -11.9
25 | GGACGCTCGAAAGAGTCC (((..(((....)))))) | 46.5 | -22.1
26 | GTGACAGAAATGTCAC ((((((....)))))) | 57.6 | -35.7
27 | GATCCGTTCACGGATC ((((((....)))))) | 67.4 | -51
28 | GCGGAACGCCGC ((((....)))) | 58.4 | -9.84
29 | GAGACAGGAAACTGCCTC (((.(((....))).))) | 42.3 | -39.7
30 | GCGGTCGAAAGACCCGC ((((((....))).))) | 66.8 | -24
31 | GACAGAGGAAACCCTGTC (((((.(....).))))) | 42.5 | -32.9
32 | GCCCTACCGAAAGGTGGC (((..(((....)))))) | 49 | -20.8
33 | GCCAAGGGAAACCTTAGC ((.((((....)))).)) | 33.2 | -19.3
34 | GGCGACCGAAAGGTGGCC (((.(((....))).))) | 67.9 | -29.2
35 | GTCCACGGAAACGTGAAC ((.((((....)))).)) | 45.5 | -18.1
36 | GAACTCCGAAAGGAATTC (((.(((....))).))) | 37.5 | -25.9
37 | GGGTAGAAATACCC (((((....))))) | 47.9 | -23.1
38 | GATCCACGATGGATC ((((((...)))))) | 48.6 | -27
39 | GCTATCGAAAGATGCAGC ((((((....)))..))) | 35.8 | -18.3
40 | GGAAACGGAAACATTTCC (((((.(....).))))) | 31.3 | -28.4
41 | CGTCTCCGGAAACGGACG (((..(((....)))))) | 37.8 | -14.7
42 | GTGAATCGAAAGATACAC (((.(((....))).))) | 46.9 | -27.9
43 | GCGTTCGAAAGAAGCGC ((((((....))).))) | 52.5 | -28.8
44 | GTCCACGAAAGTGCGAC ((((((....))).))) | 50.9 | -22.8
45 | GGCACCCCGAAAGGGGCC (((..(((....)))))) | 53.1 | -12.9
46 | GATCCTCTAAAGGATC ((((((....)))))) | 52.4 | -39.3

Row | Sequence | Tm [1] [°C] | folding enthalpy [2] [kcal/mol]
47 | GGTATTCGAAAGAAAACC (((.(((....))).))) | 39.3 | -32.8
48 | GTGCCGGGAAACTGGCGC (.(((.(....).))).) | 53.4 | -30.4
49 | GGGGCCGGAAACAGCCCC (((((.(....).))))) | 57 | -41.3
50 | GCACGCGAAAGCGGATGC ((((((....)))..))) | 54.9 | -15
51 | GATCAATCGATTGATC ((((((....)))))) | 51.3 | -53.5
52 | GATCGTCGAACGATC ((((((...)))))) | 53.1 | -33.9
53 | GCTGTGCGAAAGCACCGC ((.((((....)))).)) | 58.7 | -17.9
54 | CGTCCGGAAACGGAAACG ((((((....)))..))) | 40.5 | -20.9
55 | GATCATCTGGATGATC ((((((....)))))) | 53 | -44.9
56 | GATCGATGATTCGATC ((((((....)))))) | 53.2 | -36.4
57 | GTGCTTGGAAACGAGCAC (((((.(....).))))) | 55.5 | -40.1
58 | GCACGGACGAAAGTCTGC (((..(((....)))))) | 42.5 | -12.9
59 | TTCCGGAAACGGAA (((((....))))) | 48.7 | -18.6
60 | GATCAAGGGGTTGATC ((((((....)))))) | 42.8 | -29.4
61 | GGCGCAGGAAACTACGCC ((((.((....)).)))) | 53.5 | -39
62 | GTCCGCGAAAGCGATGAC ((((((....)))..))) | 38.3 | -15.9
63 | GTTTTCGCGAAAGCGAAC (((..(((....)))))) | 40.1 | -8.54
64 | GTGTGCGAAAGCAGCCAC ((((((....)))..))) | 36.1 | -13.4
65 | GGAGGTGGAAACATCTCC ((((.((....)).)))) | 49.1 | -44.1
66 | GATTTGCGAAAGCACATC (((.(((....))).))) | 43.9 | -19.9
67 | GTGTTTACGAAAGTACAC (((..(((....)))))) | 36.7 | -25
68 | GGCGACGGAAACACCGCC ((((..(....)..)))) | 44.5 | -29.3
69 | GCAGAGCCGAAAGGCTGC (((..(((....)))))) | 52.9 | -13.8
